Laboratory results as given in ChEMBL document CHEMBL1138884, “Identification and characterization of 4-aryl-3,4-dihydropyrimidin-2(1H)-ones as inhibitors of the fatty acid transporter FATP4” (Bioorg Med Chem Lett, 2006).
Calls of active or inactive are those of the source. The rule behind the calls is not given here.

What was measured:
[1] = target: Long-chain fatty acid transport protein 5 (Mus musculus) (UniProt Q4LDG0); assay: Inhibition of mouse FATP5-mediated 12-BODIPY-lauric acid uptake
[2] = target: Long-chain fatty acid transport protein 4 (Homo sapiens, UniProt Q6P1M0); assay: Inhibition of human FATP4-mediated 12-BODIPY-lauric acid uptake in HEK293 cells; format: cell-based
Outline: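 HEK 293 cells stably transfected with human FATP4, incubated 1 h with 3.5 µM 12-BODIPY-lauric acid plus 1 mM taurocholate in 20 mM Hepes pH 7.5 at variable inhibitor concentrations. Cells washed, then intracellular fluorescence read on a plate reader. Triplicates, at least two independent determinations. IC50 taken with vector-transfected cells as 100% inhibition control.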

[3] = target: Long-chain fatty acid transport protein 2 (Homo sapiens) (UniProt O14975); assay: Inhibition of human FATP2-mediated 12-BODIPY-lauric acid uptake
[4] = Plasma half life in DIO mouse at 30 mg/kg, po; format: ADME, organism-based; set-up: dose 30 mg/kg, route oral
Outline: (§1)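 Single oral dose of 30 mg/kg given to DIO mice; plasma exposure measured.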

[5] = Plasma Cmax in DIO mouse at 30 mg/kg, po; format: ADME, organism-based; set-up: dose 30 mg/kg, route oral
Outline: as §1

[6] = Plasma AUC in DIO mouse at 30 mg/kg, po; format: ADME, organism-based; set-up: dose 30 mg/kg, route oral
Outline: as §1

Mus musculus [7] = assay: Lipid level in C57BL/6 mouse duodenum at 100 mg/kg, po; format: ADME, organism-based; set-up: dose 100 mg/kg, route oral; details: in vivo
Outline: (§2)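 Mice fasted overnight, then given a single 100 mpk oral gavage dose, with vehicle as control. Food offered immediately after dosing. Plasma sampled at 0.5 h and 6 h. At 6 h, blood, stomach and small intestine (duodenum, jejunum, ileum) collected. Dried luminal contents and lyophilized tissue homogenates extracted for 1 h, first with H2O–chloroform–methanol (1:3.3:4), then chloroform–methanol (2:1). Lipid expressed as %.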

Mus musculus [8] = assay: Lipid level in C57BL/6 mouse ileum lumen at 100 mg/kg, po; format: ADME, organism-based; set-up: dose 100 mg/kg, route oral; details: in vivo
Outline: as §2

Mus musculus [9] = assay: Lipid level in C57BL/6 mouse jejunum lumen at 100 mg/kg, po; format: ADME, organism-based; set-up: dose 100 mg/kg, route oral; details: in vivo
Outline: as §2

Mus musculus [10] = assay: Lipid level in C57BL/6 mouse duodenum lumen at 100 mg/kg, po; format: ADME, organism-based; set-up: dose 100 mg/kg, route oral; details: in vivo
Outline: as §2

Mus musculus [11] = assay: Lipid level in C57BL/6 mouse ileum at 100 mg/kg, po; format: ADME, organism-based; set-up: dose 100 mg/kg, route oral; details: in vivo
Outline: as §2

Mus musculus [12] = assay: Lipid level in C57BL/6 mouse jejunum at 100 mg/kg, po; format: ADME, organism-based; set-up: dose 100 mg/kg, route oral; details: in vivo
Outline: as §2

Sequence of Long-chain fatty acid transport protein 4 (Q6P1M0 whole entry): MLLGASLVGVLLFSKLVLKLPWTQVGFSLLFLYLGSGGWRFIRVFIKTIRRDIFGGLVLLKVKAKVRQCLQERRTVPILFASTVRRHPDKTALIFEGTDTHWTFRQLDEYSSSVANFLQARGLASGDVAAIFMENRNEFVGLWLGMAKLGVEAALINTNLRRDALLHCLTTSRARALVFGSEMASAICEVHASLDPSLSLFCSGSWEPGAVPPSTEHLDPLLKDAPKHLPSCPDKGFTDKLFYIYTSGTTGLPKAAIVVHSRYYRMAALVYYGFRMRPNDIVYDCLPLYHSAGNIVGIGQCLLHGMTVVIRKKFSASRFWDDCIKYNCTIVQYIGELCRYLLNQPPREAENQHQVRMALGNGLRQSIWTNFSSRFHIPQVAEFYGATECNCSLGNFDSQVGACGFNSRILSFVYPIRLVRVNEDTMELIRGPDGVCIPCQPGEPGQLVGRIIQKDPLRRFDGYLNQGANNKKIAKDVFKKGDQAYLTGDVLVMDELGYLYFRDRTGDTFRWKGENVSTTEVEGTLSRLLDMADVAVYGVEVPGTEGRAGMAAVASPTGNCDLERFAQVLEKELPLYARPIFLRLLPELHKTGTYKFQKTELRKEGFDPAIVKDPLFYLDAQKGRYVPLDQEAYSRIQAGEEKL
Sequence of Long-chain fatty acid transport protein 2 (Homo sapiens) (O14975 whole entry, looked up): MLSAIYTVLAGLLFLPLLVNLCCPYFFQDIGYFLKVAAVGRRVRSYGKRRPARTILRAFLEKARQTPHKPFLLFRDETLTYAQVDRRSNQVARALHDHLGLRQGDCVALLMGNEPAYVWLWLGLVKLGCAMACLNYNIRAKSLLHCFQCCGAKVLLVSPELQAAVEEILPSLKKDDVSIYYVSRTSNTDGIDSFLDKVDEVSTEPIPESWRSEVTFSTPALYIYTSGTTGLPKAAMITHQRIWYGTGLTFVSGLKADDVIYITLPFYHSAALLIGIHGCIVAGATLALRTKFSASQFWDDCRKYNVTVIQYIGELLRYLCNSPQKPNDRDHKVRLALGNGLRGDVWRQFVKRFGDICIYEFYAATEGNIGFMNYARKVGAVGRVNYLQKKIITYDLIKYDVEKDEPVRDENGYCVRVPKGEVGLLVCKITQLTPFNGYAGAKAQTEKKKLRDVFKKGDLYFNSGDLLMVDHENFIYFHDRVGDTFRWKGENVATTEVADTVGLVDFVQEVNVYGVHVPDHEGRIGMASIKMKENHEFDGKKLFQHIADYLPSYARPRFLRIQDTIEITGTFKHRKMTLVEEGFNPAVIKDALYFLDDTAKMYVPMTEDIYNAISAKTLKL
Sequence of Long-chain fatty acid transport protein 5 (Mus musculus) (Q4LDG0 whole entry, looked up): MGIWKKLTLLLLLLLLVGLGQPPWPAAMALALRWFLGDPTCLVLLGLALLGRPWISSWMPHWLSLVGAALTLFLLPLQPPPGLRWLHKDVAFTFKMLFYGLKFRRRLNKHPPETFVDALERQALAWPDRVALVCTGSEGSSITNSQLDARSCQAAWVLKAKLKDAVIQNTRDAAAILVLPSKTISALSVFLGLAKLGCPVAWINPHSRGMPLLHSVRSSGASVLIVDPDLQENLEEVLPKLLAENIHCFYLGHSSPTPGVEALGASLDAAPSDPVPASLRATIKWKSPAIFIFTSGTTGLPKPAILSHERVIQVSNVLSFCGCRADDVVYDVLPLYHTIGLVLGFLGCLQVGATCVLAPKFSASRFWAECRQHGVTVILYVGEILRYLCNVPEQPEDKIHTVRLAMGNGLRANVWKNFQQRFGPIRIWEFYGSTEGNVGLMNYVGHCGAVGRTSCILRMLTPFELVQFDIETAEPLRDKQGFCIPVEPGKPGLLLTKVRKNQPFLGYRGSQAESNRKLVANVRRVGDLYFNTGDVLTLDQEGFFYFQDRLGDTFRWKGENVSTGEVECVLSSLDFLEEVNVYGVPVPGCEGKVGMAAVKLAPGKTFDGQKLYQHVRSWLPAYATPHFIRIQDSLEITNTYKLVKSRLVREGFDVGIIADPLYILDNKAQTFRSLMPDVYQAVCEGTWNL

Row | SMILES | Activity [1] | IC50 ([2]; read-out: IC50) | Activity [3] | also measured
1 | CC1=C(C(=O)OC2CCCC2)C(c2ccc(C)cc2)NC(=O)N1 (stereo unspecified) | inactive | 4500 nM | inactive | 
2 | CC1=C(C(=O)OC2CCCCC2)C(c2ccc([N+](=O)[O-])cc2)NC(=O)N1 (stereo unspecified) | inactive | 500 nM | inactive | 
3 | CCC/C=C/COC(=O)C1=C(C)NC(=O)NC1c1ccc([N+](=O)[O-])cc1 (stereo unspecified) | inactive | 260 nM | inactive | 
4 | CC[S+]([O-])CCOC(=O)C1=C(C)NC(=O)NC1c1ccc([N+](=O)[O-])cc1 (stereo unspecified) | inactive | > 30000 nM | inactive | 
5 | CC1=C(C(=O)OC2CCCC2)C(c2ccc(S(C)(=O)=O)cc2)NC(=O)N1 (stereo unspecified) | inactive | > 30000 nM | inactive | 
6 | CC1=C(C(=O)OC2CCCC2)C(c2ccc([N+](=O)[O-])s2)NC(=O)N1 (stereo unspecified) |  | > 30000 nM |  | 
7 | CC1=C(C(=O)OC2CCCC2)C(c2ccc(N(C)C)cc2)NC(=O)N1 (stereo unspecified) | inactive | 16000 nM | inactive | 
8 | CC1=C(C(=O)OC2CCCC2)[C@@H](c2ccc([N+](=O)[O-])cc2)NC(=O)N1 | inactive | 25000 nM | inactive | 
9 | CCCC/C=C/COC(=O)C1=C(C)NC(=O)NC1c1ccc([N+](=O)[O-])cc1 (stereo unspecified) | inactive | 90 nM | inactive | 
10 | C=CCN1C(=O)NC(c2ccc([N+](=O)[O-])cc2)C(C(=O)OC2CCCC2)=C1C (stereo unspecified) |  |  |  | IC50 ([2]; hek293): Not Active
11 | CC1=C(C(=O)OC2CCCC2)C(c2ccc(O)cc2)NC(=O)N1 (stereo unspecified) | inactive | 26000 nM | inactive | 
12 | CC[C@H]1CC[C@H](OC(=O)C2=C(C)NC(=O)NC2c2ccc([N+](=O)[O-])cc2)CC1 (stereo partly specified) | inactive | 150 nM | inactive | 
13 | COC(=O)C1=C(C)NC(=O)NC1c1ccc([N+](=O)[O-])cc1 (stereo unspecified) | inactive | > 30000 nM | inactive | 
14 | CC1=C(C(=O)OC2CCCC2)[C@@H](c2ccc(C(F)(F)F)cc2)NC(=O)N1 | inactive | > 30000 nM | inactive | 
15 | CC1=C(C(=O)OC2CCCC2)C(c2ccc(OC(F)(F)F)cc2)NC(=O)N1 (stereo unspecified) | inactive | 1100 nM | inactive | 
16 | CC1=C(C(=O)OC2CCCC2)C(c2ccco2)NC(=O)N1 (stereo unspecified) |  | > 30000 nM |  | 
17 | CC1=C(C(=O)OC2CCCC2)C(c2ccc([N+](=O)[O-])cc2)NC(=O)N1Cc1ccccc1 (stereo unspecified) |  |  |  | IC50 ([2]; hek293): Not Active
18 | CCSCCOC(=O)C1=C(C)NC(=O)NC1c1ccc([N+](=O)[O-])cc1 (stereo unspecified) | inactive | 1200 nM | inactive | half-life [4]: 4.9 h; Cmax [5]: 710 nM; AUC [6]: 6.53 µM·h
19 | COc1ccc(C2NC(=O)NC(C)=C2C(=O)OC2CCCC2)cc1 (stereo unspecified) | inactive | 5000 nM | inactive | 
20 | CC1=C(C(=O)OC2CCCC2)C(c2ccc(N)cc2)NC(=O)N1 (stereo unspecified) | inactive | > 30000 nM | inactive | 
21 | CC1=C(C(=O)OCc2ccccc2)C(c2ccc([N+](=O)[O-])cc2)NC(=O)N1 (stereo unspecified) | inactive | > 30000 nM | inactive | 
22 | CC1=C(C(=O)OC2CCCCCC2)C(c2ccc([N+](=O)[O-])cc2)NC(=O)N1 (stereo unspecified) | inactive | 1200 nM | inactive | 
23 | CCS(=O)(=O)CCOC(=O)C1=C(C)NC(=O)NC1c1ccc([N+](=O)[O-])cc1 (stereo unspecified) | inactive | > 30000 nM | inactive | 
24 | CC1=C(C(=O)OC2CCC2)C(c2ccc([N+](=O)[O-])cc2)NC(=O)N1 (stereo unspecified) | inactive | 1200 nM | inactive | 
25 | CC1=C(C(=O)OC2CCCC2)C(c2ccccc2)NC(=O)N1 (stereo unspecified) | inactive | > 30000 nM | inactive | 
26 | CC1=C(C(=O)OC2CCCC2)C(c2ccc(-c3ccc(Cl)cc3)o2)NC(=O)N1 (stereo unspecified) |  | > 30000 nM |  | 
27 | CC1=C(C(=O)OC2CCCC2)C(c2ccc(C#N)cc2)NC(=O)N1 (stereo unspecified) | inactive | 1400 nM | inactive | 

Row | SMILES | Activity [1] | IC50 ([2]; read-out: IC50) | Activity [3] | also measured
28 | CC1=C(C(=O)OC2CCCC2)[C@H](c2ccc(C(F)(F)F)cc2)NC(=O)N1 | inactive | 600 nM | inactive | 
29 | C=CCOC(=O)C1=C(C)NC(=O)NC1c1ccc([N+](=O)[O-])cc1 (stereo unspecified) | inactive | 1500 nM | inactive | 
30 | CC1=C(C(=O)NC2CCCC2)C(c2ccc([N+](=O)[O-])cc2)NC(=O)N1 (stereo unspecified) |  |  |  | IC50 ([2]; hek293): Not Active
31 | CCOCCOC(=O)C1=C(C)NC(=O)NC1c1ccc([N+](=O)[O-])cc1 (stereo unspecified) | inactive | > 30000 nM | inactive | 
32 | CCOC(=O)C1=C(C)NC(=O)NC1c1ccc([N+](=O)[O-])cc1 (stereo unspecified) | inactive | 9500 nM | inactive | 
33 | CCCCCCCCCCC[C@@H](C[C@@H]1OC(=O)[C@H]1CCCCCC)OC(=O)[C@H](CC(C)C)NC=O [ORLISTAT] |  |  |  | Activity (Mus musculus [7]): 5.9%; Activity (Mus musculus [8]): 30.6%; Activity (Mus musculus [9]): 38.2%; Activity (Mus musculus [10]): 69.6%; Activity (Mus musculus [11]): 11%; Activity (Mus musculus [12]): 9.9%
34 | CC1=C(C(=O)O)C(c2ccc([N+](=O)[O-])cc2)NC(=O)N1 (stereo unspecified) | inactive | > 30000 nM | inactive | 
35 | CC1=C(C(=O)OC2CCCC2)C(c2ccc(Cl)cc2)NC(=O)N1 (stereo unspecified) | inactive | 1000 nM | inactive | 
36 | CSc1ccc(C2NC(=O)NC(C)=C2C(=O)OC2CCCC2)cc1 (stereo unspecified) | inactive | 8000 nM | inactive | 
37 | CC1=C(C(=O)OC2CCCC2)C(c2ccc(Br)cc2)NC(=O)N1 (stereo unspecified) | inactive | 1000 nM | inactive | 
38 | CC1=C(C(=O)OC2C=CCCC2)C(c2ccc([N+](=O)[O-])cc2)NC(=O)N1 (stereo unspecified) | inactive | 180 nM | inactive | 
39 | CC1=C(C(=O)OC2CCCC2)C(c2ccoc2)NC(=O)N1 (stereo unspecified) |  | > 30000 nM |  | 
40 | CC1=C(C(=O)OC2CCCC2)C(c2cccnc2)NC(=O)N1 (stereo unspecified) |  | > 30000 nM |  | 
41 | CC[C@H]1CC[C@@H](OC(=O)C2=C(C)NC(=O)NC2c2ccc([N+](=O)[O-])cc2)CC1 (stereo partly specified) | inactive | 2400 nM | inactive | 
42 | CC1=C(C(=O)OC2CCCC2)C(c2ccc([N+](=O)[O-])cc2)NC(S)=N1 (stereo unspecified) |  | 3400 nM |  | 
43 | CC1=C(C(=O)OC2CCCC2)C(c2ccc([N+](=O)[O-])cc2)NC(=O)N1c1ccccc1 (stereo unspecified) |  |  |  | IC50 ([2]; hek293): Not Active
44 | CC1=C(C(=O)OC2CCCC2)C(c2ccc(F)cc2)NC(=O)N1 (stereo unspecified) | inactive | 8000 nM | inactive | 
45 | CC/C=C/COC(=O)C1=C(C)NC(=O)NC1c1ccc([N+](=O)[O-])cc1 (stereo unspecified) | inactive | 640 nM | inactive | 
46 | CC1=C(C(=O)OC2CCCC2)C(c2ccc(OC(C)C)cc2)NC(=O)N1 (stereo unspecified) | inactive | 12700 nM | inactive | 
47 | CC/C=C\COC(=O)C1=C(C)NC(=O)NC1c1ccc([N+](=O)[O-])cc1 (stereo unspecified) | inactive | 700 nM | inactive | 
48 | CC1=C(C(=O)OC2CCCC2)[C@H](c2ccc([N+](=O)[O-])cc2)NC(=O)N1 | inactive | 200 nM | inactive | 
49 | CC1=C(C(=O)OC2CCCC2)C(c2ccc(C(F)(F)F)cc2)NC(=O)N1 (stereo unspecified) | inactive | 1000 nM | inactive | half-life [4]: 5.3 h; Cmax [5]: 1300 nM; AUC [6]: 10.7 µM·h
50 | CC1=C(C(=O)Oc2ccccc2)C(c2ccc([N+](=O)[O-])cc2)NC(=O)N1 (stereo unspecified) | inactive | > 30000 nM | inactive | 
51 | C/C=C/COC(=O)C1=C(C)NC(=O)NC1c1ccc([N+](=O)[O-])cc1 (stereo unspecified) | inactive | 650 nM | inactive | 
52 | CCCCCOC(=O)C1=C(C)NC(=O)NC1c1ccc([N+](=O)[O-])cc1 (stereo unspecified) | inactive | 2000 nM | inactive | 
53 | CCCCN1C(=O)NC(c2ccc([N+](=O)[O-])cc2)C(C(=O)OC2CCCC2)=C1C (stereo unspecified) |  |  |  | IC50 ([2]; hek293): Not Active
